Data taken from ChEMBL document CHEMBL1255501, “Heteroresistance of Cryptococcus gattii to fluconazole” (2010).
Calls of active or inactive are those of the source.

What was measured:
Format in all cases: functional, organism-based
Conditions in all cases: Cryptococcus bacillisporus
[1] = test system: Cryptococcus gattii species complex; experiment: Antimicrobial activity against fluconazole-resistant Cryptococcus gattii serotype C isolate NIH257 at 64 ug/ml
[2] = test system: Cryptococcus gattii species complex; experiment: Antimicrobial activity against fluconazole-resistant Cryptococcus gattii serotype B isolate NIH771 at 64 ug/ml
[3] = test system: Cryptococcus gattii species complex; experiment: Antimicrobial activity against fluconazole-resistant Cryptococcus gattii serotype B isolate B5763 at 64 ug/ml
Method in brief: (§1)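 Strains were grown overnight in YPD broth at 30°C, washed, serially diluted in sterile saline and spotted at 3 μl onto YPD agar alone or YPD agar containing a xenobiotic: rhizoxin 0.5 μg/ml, gliotoxin 3.2 μg/ml or trichostatin A 64 μg/ml. Growth was compared by spot test.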

[4] = test system: Cryptococcus gattii species complex; experiment: Antimicrobial activity against fluconazole-resistant Cryptococcus gattii serotype B isolate B5788 at 64 ug/ml; method in brief: as §1
[5] = test system: Cryptococcus gattii species complex; experiment: Antimicrobial activity against fluconazole-resistant Cryptococcus gattii serotype B isolate NIH535 at 64 ug/ml; method in brief: as §1
[6] = test system: Cryptococcus deuterogattii; experiment: Antimicrobial activity against fluconazole-resistant Cryptococcus gattii serotype B isolate NIH444 at 64 ug/ml; method in brief: as §1
[7] = test system: Cryptococcus gattii species complex; experiment: Antimicrobial activity against fluconazole-resistant Cryptococcus gattii serotype B isolate NIH198 at 64 ug/ml; method in brief: as §1
[8] = test system: Cryptococcus gattii species complex; experiment: Antimicrobial activity against fluconazole-resistant Cryptococcus gattii serotype B isolate NIH189 at 64 ug/ml; method in brief: as §1
[9] = test system: Cryptococcus gattii species complex; experiment: Antimicrobial activity against fluconazole-resistant Cryptococcus gattii serotype C isolate NIH34 at 64 ug/ml
[10] = test system: Cryptococcus gattii species complex; experiment: Antimicrobial activity against fluconazole-resistant Cryptococcus gattii serotype B isolate NIH754 at 64 ug/ml; method in brief: as §1
[11] = test system: Cryptococcus gattii species complex; experiment: Antimicrobial activity against fluconazole-resistant Cryptococcus gattii serotype B isolate NIH184 at 64 ug/ml; method in brief: as §1
[12] = test system: Cryptococcus gattii species complex; experiment: Antimicrobial activity against fluconazole-resistant Cryptococcus gattii serotype B isolate NIH409 at 64 ug/ml; method in brief: as §1
[13] = test system: Cryptococcus gattii species complex; experiment: Antimicrobial activity against fluconazole-resistant Cryptococcus gattii serotype C isolate H0058-1-818 at 64 ug/ml
[14] = test system: Cryptococcus gattii species complex; experiment: Antimicrobial activity against fluconazole-resistant Cryptococcus gattii serotype B isolate B3939 at 64 ug/ml; method in brief: as §1
[15] = test system: Cryptococcus gattii species complex; experiment: Antimicrobial activity against fluconazole-resistant Cryptococcus gattii serotype C isolate H00581-1941 at 64 ug/ml
[16] = test system: Cryptococcus gattii species complex; experiment: Antimicrobial activity against fluconazole-resistant Cryptococcus gattii serotype B isolate NIH412 at 64 ug/ml; method in brief: as §1
[17] = test system: Cryptococcus gattii species complex; experiment: Antimicrobial activity against fluconazole-resistant Cryptococcus gattii serotype B isolate NIH200 at 64 ug/ml; method in brief: as §1
[18] = test system: Cryptococcus gattii species complex; experiment: Antimicrobial activity against fluconazole-resistant Cryptococcus gattii serotype B isolate RB3 at 64 ug/ml
[19] = test system: Cryptococcus gattii species complex; experiment: Antimicrobial activity against fluconazole-resistant Cryptococcus gattii serotype B isolate B4506 at 64 ug/ml; method in brief: as §1
[20] = test system: Cryptococcus gattii species complex; experiment: Antimicrobial activity against fluconazole-resistant Cryptococcus gattii serotype C isolate H0058-1-818 at 3.2 ug/ml
[21] = test system: Cryptococcus gattii species complex; experiment: Antimicrobial activity against fluconazole-resistant Cryptococcus gattii serotype B isolate NIH198 at 3.2 ug/ml; method in brief: as §1
[22] = test system: Cryptococcus gattii species complex; experiment: Antimicrobial activity against fluconazole-resistant Cryptococcus gattii serotype B isolate B4506 at 3.2 ug/ml; method in brief: as §1
[23] = test system: Cryptococcus gattii species complex; experiment: Antimicrobial activity against fluconazole-resistant Cryptococcus gattii serotype B isolate RB3 at 3.2 ug/ml
[24] = test system: Cryptococcus gattii species complex; experiment: Antimicrobial activity against fluconazole-resistant Cryptococcus gattii serotype B isolate NIH184 at 3.2 ug/ml; method in brief: as §1
[25] = test system: Cryptococcus gattii species complex; experiment: Antimicrobial activity against fluconazole-resistant Cryptococcus gattii serotype C isolate NIH257 at 3.2 ug/ml
[26] = test system: Cryptococcus gattii species complex; experiment: Antimicrobial activity against fluconazole-resistant Cryptococcus gattii serotype B isolate NIH200 at 3.2 ug/ml; method in brief: as §1
[27] = test system: Cryptococcus gattii species complex; experiment: Antimicrobial activity against fluconazole-resistant Cryptococcus gattii serotype B isolate NIH771 at 3.2 ug/ml
[28] = test system: Cryptococcus gattii species complex; experiment: Antimicrobial activity against fluconazole-resistant Cryptococcus gattii serotype B isolate B3939 at 3.2 ug/ml; method in brief: as §1
[29] = test system: Cryptococcus gattii species complex; experiment: Antimicrobial activity against fluconazole-resistant Cryptococcus gattii serotype B isolate NIH754 at 3.2 ug/ml; method in brief: as §1
[30] = test system: Cryptococcus gattii species complex; experiment: Antimicrobial activity against fluconazole-resistant Cryptococcus gattii serotype B isolate NIH189 at 3.2 ug/ml; method in brief: as §1
[31] = test system: Cryptococcus gattii species complex; experiment: Antimicrobial activity against fluconazole-resistant Cryptococcus gattii serotype B isolate B5763 at 3.2 ug/ml; method in brief: as §1
[32] = test system: Cryptococcus deuterogattii; experiment: Antimicrobial activity against fluconazole-resistant Cryptococcus gattii serotype B isolate NIH444 at 3.2 ug/ml; method in brief: as §1
[33] = test system: Cryptococcus gattii species complex; experiment: Antimicrobial activity against fluconazole-resistant Cryptococcus gattii serotype B isolate B5788 at 3.2 ug/ml; method in brief: as §1
[34] = test system: Cryptococcus gattii species complex; experiment: Antimicrobial activity against fluconazole-resistant Cryptococcus gattii serotype C isolate H00581-1941 at 3.2 ug/ml
[35] = test system: Cryptococcus gattii species complex; experiment: Antimicrobial activity against fluconazole-resistant Cryptococcus gattii serotype B isolate NIH412 at 3.2 ug/ml; method in brief: as §1
[36] = test system: Cryptococcus gattii species complex; experiment: Antimicrobial activity against fluconazole-resistant Cryptococcus gattii serotype B isolate NIH409 at 3.2 ug/ml; method in brief: as §1
[37] = test system: Cryptococcus gattii species complex; experiment: Antimicrobial activity against fluconazole-resistant Cryptococcus gattii serotype B isolate NIH535 at 3.2 ug/ml; method in brief: as §1
[38] = test system: Cryptococcus gattii species complex; experiment: Antimicrobial activity against fluconazole-resistant Cryptococcus gattii serotype C isolate NIH34 at 3.2 ug/ml
[39] = test system: Cryptococcus gattii species complex; experiment: Antimicrobial activity against fluconazole-resistant Cryptococcus gattii serotype B isolate RB3 at 0.5 ug/ml
[40] = test system: Cryptococcus gattii species complex; experiment: Antimicrobial activity against fluconazole-resistant Cryptococcus gattii serotype B isolate B3939 at 0.5 ug/ml; method in brief: as §1
[41] = test system: Cryptococcus gattii species complex; experiment: Antimicrobial activity against fluconazole-resistant Cryptococcus gattii serotype B isolate B5788 at 0.5 ug/ml; method in brief: as §1
[42] = test system: Cryptococcus gattii species complex; experiment: Antimicrobial activity against fluconazole-resistant Cryptococcus gattii serotype B isolate NIH198 at 0.5 ug/ml; method in brief: as §1
[43] = test system: Cryptococcus gattii species complex; experiment: Antimicrobial activity against fluconazole-resistant Cryptococcus gattii serotype B isolate B4506 at 0.5 ug/ml; method in brief: as §1
[44] = test system: Cryptococcus gattii species complex; experiment: Antimicrobial activity against fluconazole-resistant Cryptococcus gattii serotype B isolate NIH200 at 0.5 ug/ml; method in brief: as §1
[45] = test system: Cryptococcus gattii species complex; experiment: Antimicrobial activity against fluconazole-resistant Cryptococcus gattii serotype B isolate NIH754 at 0.5 ug/ml; method in brief: as §1
[46] = test system: Cryptococcus gattii species complex; experiment: Antimicrobial activity against fluconazole-resistant Cryptococcus gattii serotype B isolate NIH184 at 0.5 ug/ml; method in brief: as §1
[47] = test system: Cryptococcus gattii species complex; experiment: Antimicrobial activity against fluconazole-resistant Cryptococcus gattii serotype C isolate NIH34 at 0.5 ug/ml
[48] = test system: Cryptococcus gattii species complex; experiment: Antimicrobial activity against fluconazole-resistant Cryptococcus gattii serotype B isolate NIH535 at 0.5 ug/ml; method in brief: as §1
[49] = test system: Cryptococcus gattii species complex; experiment: Antimicrobial activity against fluconazole-resistant Cryptococcus gattii serotype B isolate B5763 at 0.5 ug/ml; method in brief: as §1
[50] = test system: Cryptococcus gattii species complex; experiment: Antimicrobial activity against fluconazole-resistant Cryptococcus gattii serotype B isolate NIH189 at 0.5 ug/ml; method in brief: as §1
[51] = test system: Cryptococcus deuterogattii; experiment: Antimicrobial activity against fluconazole-resistant Cryptococcus gattii serotype B isolate NIH444 at 0.5 ug/ml; method in brief: as §1
[52] = test system: Cryptococcus gattii species complex; experiment: Antimicrobial activity against fluconazole-resistant Cryptococcus gattii serotype B isolate NIH412 at 0.5 ug/ml; method in brief: as §1
[53] = test system: Cryptococcus gattii species complex; experiment: Antimicrobial activity against fluconazole-resistant Cryptococcus gattii serotype B isolate NIH409 at 0.5 ug/ml; method in brief: as §1
[54] = test system: Cryptococcus gattii species complex; experiment: Antimicrobial activity against fluconazole-resistant Cryptococcus gattii serotype C isolate NIH257 at 0.5 ug/ml
[55] = test system: Cryptococcus gattii species complex; experiment: Antimicrobial activity against fluconazole-resistant Cryptococcus gattii serotype B isolate NIH771 at 0.5 ug/ml; method in brief: as §1
[56] = test system: Cryptococcus gattii species complex; experiment: Antimicrobial activity against fluconazole-resistant Cryptococcus gattii serotype C isolate H0058-1-818 at 0.5 ug/ml
[57] = test system: Cryptococcus gattii species complex; experiment: Antimicrobial activity against fluconazole-resistant Cryptococcus gattii serotype C isolate H00581-1941 at 0.5 ug/ml

Measured: Activity

CC(/C=C/C(=O)NO)=C\[C@@H](C)C(=O)c1ccc(N(C)C)cc1
inactive: [1] | [2] | [3] | [4] | [5] | [6] | [7] | [8] | [9] | [10] | [11] | [12] | [13] | [14] | [15] | [16] | [17] | [18] | [19]

CN1C(=O)[C@]23CC4=CC=C[C@H](O)[C@H]4N2C(=O)[C@@]1(CO)SS3
inactive: [20] | [21] | [22] | [23] | [24] | [25] | [26] | [27] | [28] | [29] | [30] | [31] | [32] | [33] | [34] | [35] | [36] | [37] | [38]

CO[C@@H](/C(C)=C/C=C/C(C)=C/c1coc(C)n1)[C@@H](C)[C@@H]1C[C@H](O)[C@@]2(C)O[C@@H]2/C=C/[C@@H](C)[C@H]2C[C@H](CC(=O)O2)C[C@@H]2O[C@H]2C(=O)O1
inactive: [39] | [40] | [41] | [42] | [43] | [44] | [45] | [46] | [47] | [48] | [49] | [50] | [51] | [52] | [53] | [54] | [55] | [56] | [57]
